Results taken from ChEMBL document CHEMBL1123566, “Synthesis and cardiac electrophysiological activity of 2- and 3-[(substituted phenyl)alkyl]quinuclidines. Structure-activity relationships” (1987).
“And” between values parts separate entries of the source, which are not always exact repeats. Identical values can stand only once.

Experiments:
Canis familiaris [1] = assay: Heart rate was determined by intraduodenal administration of two dosages of 3 mg/kg of (high dose) compound in anesthetized dogs. Value was reported for experiment 3; format: functional, Canis lupus familiaris
Procedure, shortened: (§1)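 Anesthetized dogs given the compound intraduodenally, generally as two doses with the second a cumulative total (low/high). FRP and CT measured at 15, 30 and 45 min after dosing. HR and BP taken during nonpacing intervals. Values are percent change from control per animal. Activity criterion is FRP or CT prolonged ≥12%. Vehicle: 5% dextrose in water/tragacanth.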

Canis familiaris [2] = assay: Conduction time was determined by intraduodenal administration of two dosages of 1 mg/kg (low dose) of compound in anesthetized dogs. Value was reported for experiment 3; format: functional, Canis lupus familiaris; procedure, shortened: as §1
Canis familiaris [3] = species: Canis familiaris; assay: In vitro electrophysiological evaluation in canine cardiac ventricular muscle reported as maximum % change for conduction time(CT) at 0.1-100 uM concentration range; format: functional, Canis lupus familiaris, Muscle tissue
Procedure, shortened: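 Canine right ventricle and papillary muscle strips in oxygenated Tyrode's solution, fitted with stimulating and recording electrodes. The extra-stimulus conduction-interval method was adapted for in vitro use. FRP and CT were read from a conduction-interval curve before and after various compound concentrations, and expressed as percent change from control. Compounds were taken from 10 mM deionized-water stock into Tyrode's. Each strip was used once as its own control.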

Canis familiaris [4] = assay: Mean arterial blood pressure was determined by intraduodenal administration of two dosages of 3 mg/kg of (low dose) compound in anesthetized dogs. Value was reported for experiment 1; format: functional, Canis lupus familiaris
Procedure, shortened: (§2)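 Anesthetized dogs received two intraduodenal doses, the second cumulative (low dose/high dose). Left ventricular FRP and CT were measured 15, 30 and 45 min after dosing. Heart rate and mean blood pressure were taken during nonpacing intervals. Values are percent change from control. The vehicle was 5% dextrose in water/tragacanth. Activity was defined as ≥12% prolongation of FRP or CT.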

Canis familiaris [5] = assay: Conduction time was determined by intraduodenal administration of two dosages of 1 mg/kg (low dose) of compound in anesthetized dogs. Value was reported for experiment 2; format: functional, Canis lupus familiaris; procedure, shortened: as §1
Canis familiaris [6] = species: Canis familiaris; assay: In vitro electrophysiological evaluation in canine cardiac Purkinje fibres reported as % change for action potential duration at 0.1-100 uM concentration range; format: functional, Canis lupus familiaris, Purkinje fiber
Procedure, shortened: (§3)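 Canine cardiac Purkinje fibres, intracellular microelectrode recording, paced at a basic cycle length of 1 s. APD95 and Vmax read simultaneously. Compound: 10 mM stock in deionized water, diluted into Tyrode's solution, tested over the stated concentration range. Each fibre used once as its own control. Result is % change from control, given at 10 µM or as the maximum with its concentration. M = <10% decrease or an increase in Vmax.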

Canis familiaris [7] = species: Canis familiaris; assay: In vitro electrophysiological evaluation in canine cardiac Purkinje fibres reported as percent change Vmax concentration range of 1-100 uM; format: functional; conditions: Canis lupus familiaris; Purkinje fiber
Procedure, shortened: (§4)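 Canine cardiac Purkinje fibers, intracellular recording, paced at a basic cycle length of 1 s. APD95 and Vmax are recorded together across cumulative concentrations. Compound is a 10 mM aqueous stock diluted into Tyrode's solution. Each fiber is used once as its own control. Readouts are percent change from control at 10 μM, and the maximum change with the concentration where it occurred.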

Canis familiaris [8] = species: Canis familiaris; assay: In vitro electrophysiological evaluation in canine cardiac Purkinje fibres reported as percent change Vmax concentration range of 0.1-100 uM; Minimal (<IO%increase or a decrease in CT); format: functional; conditions: Canis lupus familiaris; Purkinje fiber; procedure, shortened: as §3
Canis familiaris [9] = species: Canis familiaris; assay: In vitro electrophysiological activity in canine cardiac Purkinje fibres given as maximum % change for action potential duration at 0.1-100 uM concentration; format: functional, Canis lupus familiaris, Purkinje fiber
Procedure, shortened: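 Canine cardiac Purkinje fibres, intracellular recording at 1 s basic cycle length, over cumulative concentration ranges. Compound 10 mM stock in deionized water diluted into Tyrode's. Each fibre used once as its own control. Value is the maximum % change from control in APD at 95% repolarization, with the concentration where it occurred; both values given if a biphasic response (>20% reversal) occurred.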

Canis familiaris [10] = assay: Conduction time was determined by intraduodenal administration of two dosages of 10 mg/kg (high dose) of compound in anesthetized dogs. Value was reported for experiment 3; format: functional, Canis lupus familiaris; procedure, shortened: as §1
Canis familiaris [11] = species: Canis familiaris; assay: In vitro electrophysiological evaluation in canine cardiac Purkinje fibres reported as % change for action potential duration at 1-100 uM concentration range; format: functional, Canis lupus familiaris, Purkinje fiber; procedure, shortened: as §4
Canis familiaris [12] = species: Canis familiaris; assay: In vitro electrophysiological evaluation in canine cardiac ventricular muscle reported as % change for conduction time(CT) at 0.1-100 uM concentration range; Minimal (<IO%increase or a decrease in CT); format: functional, Canis lupus familiaris, Muscle tissue
Canis familiaris [13] = species: Canis familiaris; assay: In vitro electrophysiological evaluation in canine cardiac Purkinje fibres reported as maximum percent change Vmax concentration range of 0.01-100 uM; […]; format: functional; conditions: Canis lupus familiaris; Purkinje fiber; procedure, shortened: as §4
Canis familiaris [14] = assay: Mean arterial blood pressure was determined by intraduodenal administration of two dosages of 3 mg/kg of (high dose) compound in anesthetized dogs. Value was reported for experiment 2; format: functional, Canis lupus familiaris
Procedure, shortened: (§5)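 Anesthetized dogs, usually given two intraduodenal doses, with the second dose cumulative (low/high). Left ventricular FRP and CT were determined at 15, 30 and 45 min after dosing. HR and BP were measured during nonpacing intervals. Values are % change from control at low/high dose, for individual animals. The vehicle-stability set used 5% dextrose in water/tragacanth (n = 8).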

Canis familiaris [15] = assay: Heart rate was determined by intraduodenal administration of two dosages of 1 mg/kg of (low dose) compound in anesthetized dogs. Value was reported for experiment 3; format: functional, Canis lupus familiaris; procedure, shortened: as §1
Canis familiaris [16] = species: Canis familiaris; assay: In vitro electrophysiological evaluation in canine cardiac Purkinje fibres reported as % change for action potential duration at 0.1-10 uM concentration range; format: functional, Canis lupus familiaris, Purkinje fiber; procedure, shortened: as §3
Canis familiaris [17] = assay: Left ventricular refractory period was determined by intraduodenal administration of two dosages of 3 mg/kg of (low dose) compound in anesthetized dogs. Value was reported for experiment 1; format: functional, Canis lupus familiaris, Cardiac ventricle; procedure, shortened: as §2
Canis familiaris [18] = assay: Conduction time was determined by intraduodenal administration of two dosages of 10 mg/kg of compound in anesthetized dogs. Value was reported for experiment 1; format: functional, Canis lupus familiaris; procedure, shortened: as §1
Canis familiaris [19] = species: Canis familiaris; assay: In vitro electrophysiological evaluation in canine cardiac Purkinje fibres reported as percent change Vmax concentration range of 0.1-10 uM; format: functional; conditions: Canis lupus familiaris; Purkinje fiber; procedure, shortened: as §4
Canis familiaris [20] = assay: Mean arterial blood pressure was determined by intraduodenal administration of two dosages of 1 mg/kg of (low dose) compound in anesthetized dogs. Value was reported for experiment 3; format: functional, Canis lupus familiaris; procedure, shortened: as §5
Canis familiaris [21] = assay: Left ventricular refractory period was determined by intraduodenal administration of two dosages of 3 mg/kg of (high dose) compound in anesthetized dogs. Value was reported for experiment 3; format: functional, Canis lupus familiaris, Cardiac ventricle; procedure, shortened: as §5
Canis familiaris [22] = assay: Conduction time was determined by intraduodenal administration of two dosages of 3 mg/kg (high dose) of compound in anesthetized dogs. Value was reported for experiment 3; format: functional, Canis lupus familiaris; procedure, shortened: as §1
Canis familiaris [23] = assay: Mean arterial blood pressure was determined by intraduodenal administration of two dosages of 1 mg/kg of (low dose) compound in anesthetized dogs. Value was reported for experiment 2; format: functional, Canis lupus familiaris; procedure, shortened: as §5
Canis familiaris [24] = species: Canis familiaris; assay: In vitro electrophysiological evaluation in canine cardiac ventricular muscle reported as % change for the functional refractory period (FRP) concentration range of 0.1-10 uM; parameters: species or system Canis lupus familiaris, Muscle tissue
Procedure, shortened: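 Canine right ventricular/papillary muscle strips in oxygenated Tyrode's, extracellular extra-stimulus conduction-interval method. FRP and CT are read from conduction-interval curves before and during rising concentrations. Compound is a 10 mM aqueous stock diluted into Tyrode's. Each strip is used once as its own control. Readouts are percent change from control at 10 μM, plus the maximum change with its concentration.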

Canis familiaris [25] = species: Canis familiaris; assay: In vitro electrophysiological evaluation in canine cardiac Purkinje fibres reported as percent change Vmax concentration range of 0.01-100 uM; […]; format: functional; conditions: Canis lupus familiaris; Purkinje fiber; procedure, shortened: as §4
Canis familiaris [26] = species: Canis familiaris; assay: In vitro electrophysiological evaluation in canine cardiac Purkinje fibres reported as % change for action potential duration at 0.01-100 uM concentration range; format: functional, Canis lupus familiaris, Purkinje fiber; procedure, shortened: as §4

## CCCCCCC[N+](CC)(CC)CCCCc1ccc(Cl)cc1.O=P([O-])(O)O [CLOFILIUM PHOSPHATE]
Canis familiaris [1]
  HR: -7%
Canis familiaris [2]
  CT: 0%
Canis familiaris [3]
  CT: 19%
Canis familiaris [4]
  Mean blood pressure: -7%
Canis familiaris [5]
  CT: -5%
Canis familiaris [6]
  APD95: 48% and 46%
Canis familiaris [7]
  Vmax: -50% and -49%
Canis familiaris [8]
  Vmax: < 10%
Canis familiaris [9]
  APD95: 52% and 46%
Canis familiaris [10]
  CT: -11%
Canis familiaris [11]
  APD95: 49% and 18%
Canis familiaris [12]
  CT: <10%
Canis familiaris [13]
  Vmax: < 10%
Canis familiaris [14]
  Mean blood pressure: -14%
Canis familiaris [15]
  HR: -2%
Canis familiaris [16]
  APD95: 52%
Canis familiaris [17]
  LV FRP: 10%
Canis familiaris [18]
  CT: -7%
Canis familiaris [19]
  Vmax: -11%
Canis familiaris [20]
  Mean blood pressure: -3%
Canis familiaris [21]
  LV FRP: 4%
Canis familiaris [22]
  CT: -7%
Canis familiaris [23]
  Mean blood pressure: -2%
Canis familiaris [24]
  FRP: 38%
Canis familiaris [25]
  Vmax: < 10%
Canis familiaris [26]
  APD95: 27% and 55%
